The results in this text go back to ChEMBL document CHEMBL1131242, “6beta-Acetoxynortropane: a potent muscarinic agonist with apparent selectivity toward M2-receptors” (J Med Chem, 1998).

In test [1] the target is T1, Muscarinic acetylcholine receptor M4 (Homo sapiens, UniProt P08173).
T1 sequence (P08173 whole entry): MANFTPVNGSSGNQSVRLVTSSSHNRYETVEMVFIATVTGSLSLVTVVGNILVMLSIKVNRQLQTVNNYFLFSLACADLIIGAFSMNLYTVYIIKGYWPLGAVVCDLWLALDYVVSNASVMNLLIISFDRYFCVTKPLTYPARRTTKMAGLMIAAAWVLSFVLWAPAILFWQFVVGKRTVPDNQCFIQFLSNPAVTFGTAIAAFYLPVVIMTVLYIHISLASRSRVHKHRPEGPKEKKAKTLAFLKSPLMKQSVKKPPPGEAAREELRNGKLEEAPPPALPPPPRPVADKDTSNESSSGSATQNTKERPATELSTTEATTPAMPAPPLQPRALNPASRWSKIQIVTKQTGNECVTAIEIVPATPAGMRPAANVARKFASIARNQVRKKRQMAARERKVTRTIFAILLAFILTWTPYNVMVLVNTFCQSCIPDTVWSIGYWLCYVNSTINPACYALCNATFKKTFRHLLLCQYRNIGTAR
Put plainly: Inhibition of binding of [3H]quinuclidinyl benzilate to muscarinic receptors in membranes of CHO cells transfected with Muscarinic acetylcholine receptor M4. It counts as cell membranes.

Test [2] addresses Muscarinic acetylcholine receptor M1 (Homo sapiens) (UniProt P11229). Put plainly: Inhibitory activity against stimulation of [3H]inositol monophosphate accumulation in [3H]inositol-labelled CHO transfected cells mediated by Muscarinic acetylcholine receptor M1.
The target in test [3] is Muscarinic acetylcholine receptor M4 (Homo sapiens) (UniProt P08173). Kind of test: Inhibition of binding of [3H]quinuclidinyl benzilate to Muscarinic acetylcholine receptor M4 in membranes of transfected CHO cells.
The target in test [4] is Muscarinic acetylcholine receptor M2 (Homo sapiens) (UniProt P08172). Put plainly: Inhibition of binding of 0.1 nM [3H]quinuclidinyl benzilate to Muscarinic acetylcholine receptor M2 in membranes of transfected CHO cells in the presence of 10 uM GTP.
For test [5] the target is unchanged. Kind of test: Inhibition of binding of 0.1 nM [3H]quinuclidinyl benzilate to Muscarinic acetylcholine receptor M2 in membranes of transfected CHO cells in the absence of GTP.
For test [6], the target named is T2, Muscarinic acetylcholine receptor M2 (Homo sapiens, UniProt P08172).
T2 sequence (P08172 whole entry): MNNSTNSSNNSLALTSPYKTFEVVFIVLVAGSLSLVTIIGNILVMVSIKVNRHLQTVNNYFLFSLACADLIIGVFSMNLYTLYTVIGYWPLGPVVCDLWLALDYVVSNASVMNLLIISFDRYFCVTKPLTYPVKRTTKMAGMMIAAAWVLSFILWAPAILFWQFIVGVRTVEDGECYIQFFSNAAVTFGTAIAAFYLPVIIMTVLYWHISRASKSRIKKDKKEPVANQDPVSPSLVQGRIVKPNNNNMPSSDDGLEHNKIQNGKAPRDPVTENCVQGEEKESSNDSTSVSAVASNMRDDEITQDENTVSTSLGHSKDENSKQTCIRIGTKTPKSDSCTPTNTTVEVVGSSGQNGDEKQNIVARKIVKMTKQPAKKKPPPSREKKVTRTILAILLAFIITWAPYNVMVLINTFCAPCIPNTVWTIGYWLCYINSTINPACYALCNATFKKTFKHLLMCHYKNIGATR
Kind of test: Inhibitory activity against [3H]quinuclidinyl Benzilate binding to Muscarinic acetylcholine receptor M2 in the absence of GTP. The method, boiled down:
(§1)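 Membranes from CHO cells expressing human M2 receptor. Competition against 0.1 nM [3H]quinuclidinyl benzilate in 25 mM sodium phosphate pH 7.4, 5 mM MgCl2, without or with 10 μM GTP; 30 min at 37 °C, triplicate. Nonspecific binding with 1 μM atropine. Filtration, scintillation counting.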

Test [7] addresses T2, Muscarinic acetylcholine receptor M2. Kind of test: Inhibition of binding of [3H]quinuclidinyl benzilate to muscarinic receptors in membranes of CHO cells transfected with Muscarinic acetylcholine receptor M2. Format: cell membranes.
Test [8] has as its target Muscarinic acetylcholine receptor M4 (Homo sapiens) (UniProt P08173). Kind of test: Inhibitory activity against [3H]-cyclic AMP accumulation in CHO transfected cells mediated by Muscarinic acetylcholine receptor M4.
Test [9] has as its target T2, Muscarinic acetylcholine receptor M2. Kind of test: Inhibitory activity against [3H]quinuclidinyl Benzilate binding to Muscarinic acetylcholine receptor M2 in the presence of GTP. The method, boiled down: as §1
In test [10] the target is T3, Muscarinic acetylcholine receptor M3 (Homo sapiens, UniProt P20309). Put plainly: Percentage inhibition of binding of [3H]quinuclidinyl benzilate to muscarinic receptors in membranes of CHO cells transfected with Muscarinic acetylcholine receptor M3. It counts as cell membranes. Particulars: concentration not given here.
Target sequence in this assay (P20309 whole entry, looked up): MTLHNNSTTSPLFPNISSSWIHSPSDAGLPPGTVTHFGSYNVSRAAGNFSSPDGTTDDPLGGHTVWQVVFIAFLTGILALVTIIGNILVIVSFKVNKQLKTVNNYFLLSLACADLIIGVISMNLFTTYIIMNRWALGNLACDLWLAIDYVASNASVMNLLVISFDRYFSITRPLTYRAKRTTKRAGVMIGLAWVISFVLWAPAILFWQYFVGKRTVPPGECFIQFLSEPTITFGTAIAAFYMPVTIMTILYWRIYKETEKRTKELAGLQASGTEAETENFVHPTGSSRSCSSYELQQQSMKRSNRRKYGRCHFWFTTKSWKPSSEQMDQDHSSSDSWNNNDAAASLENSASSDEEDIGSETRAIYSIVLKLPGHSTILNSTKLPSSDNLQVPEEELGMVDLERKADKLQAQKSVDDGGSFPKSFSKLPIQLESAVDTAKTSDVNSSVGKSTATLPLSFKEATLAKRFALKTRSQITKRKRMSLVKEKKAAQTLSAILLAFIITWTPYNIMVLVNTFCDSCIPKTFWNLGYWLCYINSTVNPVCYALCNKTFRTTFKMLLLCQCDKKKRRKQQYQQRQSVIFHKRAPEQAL
Test [11] concerns the target Muscarinic acetylcholine receptor M2 (Homo sapiens) (UniProt P08172). Put plainly: Inhibition of binding of [3H]quinuclidinyl benzilate to Muscarinic acetylcholine receptor M2 in membranes of transfected CHO cells.
Test [12] has as its target T4, Muscarinic acetylcholine receptor M1 (Homo sapiens) (UniProt P11229).
T4 sequence (whole entry): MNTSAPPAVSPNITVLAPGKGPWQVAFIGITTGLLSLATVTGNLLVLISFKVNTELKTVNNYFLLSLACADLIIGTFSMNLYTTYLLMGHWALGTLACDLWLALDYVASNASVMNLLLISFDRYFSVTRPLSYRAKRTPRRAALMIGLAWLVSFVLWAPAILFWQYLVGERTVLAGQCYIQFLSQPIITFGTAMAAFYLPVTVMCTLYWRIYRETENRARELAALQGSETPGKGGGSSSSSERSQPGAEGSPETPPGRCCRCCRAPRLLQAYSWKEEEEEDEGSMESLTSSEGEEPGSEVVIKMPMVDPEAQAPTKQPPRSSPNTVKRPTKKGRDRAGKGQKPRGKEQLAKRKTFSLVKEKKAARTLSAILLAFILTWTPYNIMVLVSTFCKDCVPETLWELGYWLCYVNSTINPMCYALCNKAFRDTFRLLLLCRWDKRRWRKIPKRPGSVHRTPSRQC
Put plainly: Percentage inhibition of binding of [3H]quinuclidinyl benzilate to muscarinic receptors in membranes of CHO cells transfected with Muscarinic acetylcholine receptor M1. It counts as cell membranes. To be noted: concentration not given here. In outline:
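Membranes from CHO cells expressing human M1–M4 receptors in 25 mM sodium phosphate pH 7.4 with 5 mM MgCl2, 30 min at 37 °C, triplicate. [3H]quinuclidinyl benzilate was 0.2 nM for M1 and M3 and 0.1 nM for M2 and M4. Nonspecific binding used 10 µM atropine for M1 and 1 µM for the others.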

In test [13] the target is T3, Muscarinic acetylcholine receptor M3. Put plainly: Inhibitory activity against stimulation of [3H]inositol monophosphate accumulation in [3H]inositol-labelled CHO transfected cells mediated by Muscarinic acetylcholine receptor M3.
Target sequence in this assay (P20309 whole entry, looked up): as the sequence (P20309 whole entry, looked up) above
For test [14], the target named is T5, Neuronal acetylcholine receptor; alpha4/beta2 (Rattus norvegicus, UniProt P09483+P12390). Put plainly: Inhibition of binding of [3H]nicotine to Nicotinic acetylcholine receptor alpha4-beta2 in rat cerebral cortical membranes. It counts as cell membranes, Membrane. In outline: (§2)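 Rat cerebral cortex membranes with 0.2 nM [3H]nicotine in HEPES binding buffer pH 7.4 containing 200 µM diisopropyl fluorophosphate. Incubation was 120 min at 0–4 °C, in triplicate. Nonspecific binding used 1 µM nicotine. Samples were filtered through polyethylenimine-soaked GF/B filters and counted.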

In test [15] the target is T5, Neuronal acetylcholine receptor; alpha4/beta2. Kind of test: (§3) The compound was evaluated for percentage inhibition of binding of [3H]- nicotine to Nicotinic acetylcholine receptor alpha4-beta2 in Rat Cerebral Cortical Membranes. Format: protein-complex assay. In outline:
as §2

The target in test [16] is T3, Muscarinic acetylcholine receptor M3. Put plainly: Inhibition of binding of [3H]quinuclidinyl benzilate to muscarinic receptors in membranes of CHO cells transfected with Muscarinic acetylcholine receptor M3. It counts as cell membranes.
Target sequence in this assay (P20309 whole entry): as the sequence (P20309 whole entry, looked up) above
The target of test [17] is T6, Muscarinic acetylcholine receptor M1 (Rattus norvegicus, UniProt P08482).
T6 sequence (P08482 whole entry): T4 sequence (whole entry) with A5V, T254S, P309S, R320K, A337G, I413V
Put plainly: Affinity versus [3H]oxotremorine M (agonist) binding to Muscarinic acetylcholine receptor M1 in Rat Cerebral Cortical Membranes, (Kd=[…]).

For test [18], the target named is Muscarinic acetylcholine receptor M1 (Homo sapiens) (UniProt P11229). Kind of test: Inhibition of binding of [3H]quinuclidinyl benzilate to human Muscarinic acetylcholine receptor M1 in membranes of transfected CHO cells at 300 uM concentration. To be noted: Membrane.
In test [19] the target is T6, Muscarinic acetylcholine receptor M1. Put plainly: Inhibition of binding of [3H]oxotremorine M to Muscarinic acetylcholine receptor M1 in rat cerebral cortical membranes. It counts as cell membranes, Membrane. In outline:
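Agonist radioligand assay: rat cortical membranes with 2 nM [3H]oxotremorine M in 25 mM sodium phosphate pH 7.4 with 5 mM MgCl2, 2 h at 25 °C, in triplicate. Nonspecific binding used 5 µM atropine. Filtration followed by scintillation counting.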

Test [20] concerns the target T7, Muscarinic acetylcholine receptor M1 (Rattus norvegicus) (UniProt P08482).
T7 sequence (whole entry): T4 sequence (whole entry) with A5V, T254S, P309S, R320K, A337G, I413V
Put plainly: Percentage inhibition of binding of [3H]quinuclidinyl benzilate to muscarinic acetylcholine receptor M1 in rat cerebral cortical membranes. It counts as cell membranes. Details: concentration or dose not given beside the values. To be noted: Membrane, concentration not given here. The method, boiled down: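 Rat cerebral cortex membranes were homogenised in 50 mM Tris-HCl pH 7.4 and diluted in HEPES binding buffer. They were incubated with 0.2 nM [3H]quinuclidinyl benzilate in 20 mM HEPES pH 7.4 with 10 mM MgCl2 and 100 mM NaCl for 30 min at 37 °C, in triplicate. Nonspecific binding used 1 µM atropine. Filtration was followed by scintillation counting.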

For test [21], the target named is T8, Neuronal acetylcholine receptor; alpha4/beta2 (Rattus norvegicus) (UniProt P09483+P12390). Put plainly: Inhibition of binding of [3H]nicotine to Nicotinic acetylcholine receptor alpha4-beta2 in rat cerebral cortical membranes at 100 uM concentration. It counts as cell membranes. To be noted: Membrane. The method, boiled down: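 [3H]nicotine (0.2 nM) binding to rat cortical membranes, with 200 µM diisopropyl fluorophosphate, 120 min at 0–4 °C, triplicate. Nonspecific binding with 1 µM nicotine. Percent inhibition at 100 µM test agent; mean ± SEM, n = 4.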

For test [22], the target named is T8, Neuronal acetylcholine receptor; alpha4/beta2 (Rattus norvegicus). The test is described as §3. To be noted: concentration not given here. Format: protein-complex assay. Details: concentration or dose not given beside the values. The method, boiled down:
as §2

The target in test [23] is T3, Muscarinic acetylcholine receptor M3. Kind of test: Inhibition of binding of [3H]quinuclidinyl benzilate to human Muscarinic acetylcholine receptor M3 in membranes of transfected CHO cells at 100 uM concentration. To be noted: Membrane.
Target sequence in this assay (P20309 whole entry, looked up): as the sequence (P20309 whole entry, looked up) above

Changes are numbered by the printed parent chain. pEC50, pIC50, pKi: −log10 of the molar value.

T5 sequence (P09483 whole entry): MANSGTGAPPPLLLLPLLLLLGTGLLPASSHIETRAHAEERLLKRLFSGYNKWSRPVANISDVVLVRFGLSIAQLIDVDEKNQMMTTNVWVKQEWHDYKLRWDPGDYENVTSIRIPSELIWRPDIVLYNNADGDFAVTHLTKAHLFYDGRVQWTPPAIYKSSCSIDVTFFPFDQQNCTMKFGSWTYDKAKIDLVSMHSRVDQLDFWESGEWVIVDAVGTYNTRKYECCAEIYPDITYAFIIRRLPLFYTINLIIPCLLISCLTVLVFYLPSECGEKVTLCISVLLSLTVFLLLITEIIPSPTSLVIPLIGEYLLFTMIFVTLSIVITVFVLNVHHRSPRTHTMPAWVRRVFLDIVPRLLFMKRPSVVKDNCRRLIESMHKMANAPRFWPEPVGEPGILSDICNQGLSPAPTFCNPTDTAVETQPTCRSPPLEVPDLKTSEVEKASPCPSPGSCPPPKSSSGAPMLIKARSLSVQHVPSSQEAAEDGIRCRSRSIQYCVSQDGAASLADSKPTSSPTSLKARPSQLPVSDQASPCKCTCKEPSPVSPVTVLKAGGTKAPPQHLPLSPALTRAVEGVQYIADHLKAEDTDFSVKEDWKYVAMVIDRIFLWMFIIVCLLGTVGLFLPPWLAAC
T5 sequence (P12390 whole entry): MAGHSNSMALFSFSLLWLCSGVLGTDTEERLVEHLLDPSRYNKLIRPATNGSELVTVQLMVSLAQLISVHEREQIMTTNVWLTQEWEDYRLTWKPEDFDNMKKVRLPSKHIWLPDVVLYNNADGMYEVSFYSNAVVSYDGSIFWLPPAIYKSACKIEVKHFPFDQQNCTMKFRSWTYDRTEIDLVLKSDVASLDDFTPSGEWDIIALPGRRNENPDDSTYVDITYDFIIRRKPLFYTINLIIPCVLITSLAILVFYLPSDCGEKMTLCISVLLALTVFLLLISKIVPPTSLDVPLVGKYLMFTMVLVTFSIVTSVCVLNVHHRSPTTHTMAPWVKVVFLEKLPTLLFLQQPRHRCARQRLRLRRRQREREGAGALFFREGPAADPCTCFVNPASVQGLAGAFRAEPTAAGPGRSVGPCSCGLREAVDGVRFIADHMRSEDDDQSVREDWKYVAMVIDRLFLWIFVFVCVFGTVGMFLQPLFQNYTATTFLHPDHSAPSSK

By pKi is commonly meant −log10 of the Ki, conventionally taken in molar units. A word on the pEC50: it is the negative decadic logarithm of the EC50, by convention in mol/L. As usually defined, the pIC50 is the negative decadic logarithm of the IC50, by convention in mol/L. A word on the inhibition: it is how much of the control response was suppressed. For `CC(=O)OC(C)C[N+](C)(C)C` (stereo not drawn) [METHACHOLINE], the pKi in test [1] is 5.80; in test [3] it was 5.80; in test [7] it was 7.23; in test [11], 7.23. The pEC50 in test [2] is 6.40; in [13], 6.92. Also, the pIC50 in test [4] was 5.28; in test [5], 6.42; in test [6], 6.42; in test [8], 6.15; in test [9] it was 5.28. Further, the inhibition in test [10] was 34%; in [12], 8%.

In the case of `CC(=O)O[C@H]1CCC2CCC1N2` (stereo partly drawn), the pKi in test [14] and in test [15] was 4.49 each time.

For `COC(=O)C1CC2CCCC1N2` (stereo not drawn), the pKi in test [1] was 5.10; in test [3], 5.10; in test [16], 4.74; in test [17] it was 6.59; in test [19], 6.59; in [7], 6.32. The pKi is 6.82 in test [14], 6.82 in [15] and 6.32 in [11]. The inhibition in test [18] and in [12] was 24% throughout.

As to `COC(=O)C1CC2NC1CCC2=O` (stereo not drawn), the inhibition in test [20] amounted to 0%; in test [21], 15%; in test [22] it was 15%.

Turning to `COC(=O)[C@H]1CC2NC1CC[C@@H]2OC(C)=O` (stereo partly drawn), the figures for the inhibition in [20], in test [21] and in [22] were 1%, 13% and 13%, respectively.

In the case of `COC(=O)C1CC2NC1CCC21SCCS1` (stereo not drawn), the inhibition in [20] was 3%; in test [21] it was 36%; in test [22], 36%.

Regarding `CC(=O)O[C@H]1CCC2NC1C[C@@H]2S(=O)(=O)c1ccccc1` (stereo partly drawn), the values for the inhibition in [20], in [21] and in test [22] were 0%, 16% and 16%, respectively.

As to `COC(=O)C1C(O)CC2CCC1N2C` (stereo not drawn), the inhibition in test [20] was 27%; in test [21], 11%; in [23], 28%; in test [22], 11%; in test [10] it was 19%; in test [12], 13%.

Regarding `CC(=O)O[C@@H]1CCC2CCC1N2` (stereo partly drawn), the pKi in test [14] and in test [15] was 4.62 in each case.

For `CCSC1CCC2NC1CC2C(=O)OC` (stereo not drawn), the inhibition in test [20] came to 7%; in [21], 50%; in [22], 50%.

Take `CC(=O)OC1CC2CC(=O)CC1N2` (stereo not drawn): the inhibition in test [20] was 11%; in [21], 13%; in test [22] it was 13%.

For the molecule `COC(=O)[C@H]1CC2NC1CC[C@H]2O` (stereo partly drawn), the pKi in test [14] and in [15] was 4.19 each time.

Consider `CC(=O)O[C@@H]1CCC2NC1C[C@@H]2S(=O)(=O)c1ccccc1` (stereo partly drawn), for which the inhibition in test [20] was 6%; in [21], 10%; in test [22], 10%.

As for `COC(=O)[C@H]1CC2NC1CC[C@H]2OC(C)=O` (stereo partly drawn), the inhibition was 1% in test [20], 19% in test [21] and 19% in test [22].

On to `CC(=O)OC1CC2CC(=O)CC1N2C` (stereo not drawn), for which the inhibition in test [20] was determined as 0%; in test [21], 5%; in [22], 5%.
